Data published in the RNAGym collection of RNA variant scans (doi:10.1126/science.aae0568).
This sample holds only a part of the variants without activity.

B1: tRNA (parent)
chain: GUUCCGUUGGCGUAAUGGUAACGCGUCUCCCUCCUAAGGAGAAGACUGCGGGUUCGAGUCCCGUACGGAACG

Variants of: B1
Experiment: yeast fitness relative to wild type (ratio to wild type); higher = fitter; tRNA-Arg(CCU), competitive growth, 37 C, YPD
Outline: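 For this measurement, the tRNA-Arg(CCU) gene was varied by chemical synthesis at a 3% per-site mutation rate across 69 sites, and each variant was placed at the native genomic locus in Saccharomyces cerevisiae. The pooled strains went through a 24-hour competition in YPD at 37°C in six parallel replicates, with amplicons from start and end populations read by 100-nucleotide paired-end sequencing. Darwinian fitness relative to wild type followed from the change in each genotype's frequency. Genotypes needed ≥ 100 starting reads, and estimates < 0.5 were set to 0.5.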

Variant	yeast fitness
GAUCCGUUGGCGUAAUGGUAACGCGUCUCCCUCCUAAGGAGAAGACUGCGGGUUCGUGUCCCGUACGGAACG [U2A A57U]	0.663
GAUCCGUUGGCGUAAUGGUAACGCGUCUCCCUCCUAAGGAGACGACUGUGGGUUCGAGUCCCGUACGGAACG [U2A A43C C49U]	0.602
GAUCCGUUGGGGUAAUGGUAACGCGUCUCACUCCUAAGGAGAAUACUGCGGGUUCGGGUCCCGUACGGAACG [U2A C11G C30A G44U A57G]	≤ 0.5
GAUCUGUUGGUGUUAUAGUACCGCGUCUCCCUCCUAACGAGAAGACUGAGGGUUCGAGUCCCGUACGGAACG [U2A C5U C11U A14U G17A A21C G38C C49A]	≤ 0.5
GAUCAGUUGGCGUAAUGGUAACGCGUCUCCAUCCUAAGGAGAGGCCUGCGGGUUCGAGUCCCGUACGGAACG [U2A C5A C31A A43G A45C]	≤ 0.5
GAUCCGUUGGCGUAAUGGUAACGCGUCUCCCUCCUAAGGAGACGACUGCGGGUUCGAGUCUCGUACGGAACG [U2A A43C C61U]	0.572
GAUCAGUUGGCGUAAUGGUAACGCGUCUCCCUCCUAAGGAGAAGACUGCGGGUUCGAGUCCCGUACGCAACG [U2A C5A G68C]	≤ 0.5
GAUCCGUUGGGGUAAUGGUAACGCGUCUCCUUCCUGAGGAGAAGACUGCGGGUUCGAGUCCCGUACGGAACG [U2A C11G C31U A36G]	0.646
GAUCUAUUGGCGUAAUGGUAACGCGUCUCCCUCCUAAGCAGAAGACUGCGGGUUCGAGUACCGUACGGAACG [U2A C5U G6A G39C C60A]	≤ 0.5
GAUUCGUUGGCGUAAUGGUAACGCGUCUCCCUCCUAAGGAGAAGACUGCGGGUUCGAGUCCCGUACGGAACG [U2A C4U]	0.965
GAUCGGUUGGCGUAAUGGUAACGCGUCUCCCUCCUAACGAGAAGACUGCGGGUUCGAGUCCCGUACGGAACG [U2A C5G G38C]	≤ 0.5
GAUCCGUUGGGGUAAUGGUAACGCGUCUCCCUCCGAAGGAGAAGACAACGGGUUCGAGUCCCGUUCGGAACG [U2A C11G U35G U47A G48A A65U]	≤ 0.5
GAUCCGUUGGCGUAAUGGUAACGCGUCUCCCUCCUAAGGAGAAGACUGCGGGUUCGUGUCCCGUACGCAACG [U2A A57U G68C]	≤ 0.5
GAUACGUUGGCGUAAUGGUAACGCGCCUCCUUCCUAAAGAGAAGACUGCGGGUUCGAGUCCCGUACGGAACG [U2A C4A U26C C31U G38A]	≤ 0.5
GAUCCGUUGGCGUAAUGGUAACGCGUCUCCCUCCUAUGGAGAAGACUGCGGGAUCGAGUCCUGUACGGAACG [U2A A37U U53A C62U]	≤ 0.5
GAUCGGUUGGCGUAAUGGUAACGCGUCUCCCUCCUAAGGAAAUGACUGCGGGUGCGUGUCCCGUACGGAACG [U2A C5G G41A A43U U54G A57U]	≤ 0.5
GAUUCGUUGGCGUAAUGGUAACGCGUCUCCCUCCUAAGGAGAAGACUGCGGGUUCGAGUCCCGUACGGUACG [U2A C4U A69U]	0.787
GAUCCGUUGGAGUGAUGGUAACGCGUCUUCCUCCUAAGGAGAAGACUGCGGGUUCGAGUCCCGUACGUAACG [U2A C11A A14G C29U G68U]	0.564
GAUCCGUUGGCGUAAUGGUAACGCGUCUCCCUCCUGAGGAGAAGACUGCGGGUUCGAGUCCCGUACGGAACG [U2A A36G]	0.985

Variant	yeast fitness
GAUCCGUUGGGGUAAUGGUAACGCGUCUCCCUCGUAAGGAGAAGACUGCGGGUUCGAGUCCCGGACGGAACG [U2A C11G C34G U64G]	≤ 0.5
GAUGCGUUGGCGUAAUGGUAACGCGUCUCCCUCCUAAGGAGAAGACUGCGGGUUAGAGUCGCGUACGGAACG [U2A C4G C55A C61G]	≤ 0.5
GAUCAGUUGGCGUAAUGGUAACGCGUCUCCCUCCUAAGGAGAAGACUGCGGGUUCGAGUCCCGGAUGGAACG [U2A C5A U64G C66U]	≤ 0.5
GAUCCGUUGGCGUAAUGGUAACGCGUCUCCCUCCUAAGGAGAAGACUGCGGGUUCGAGUCCCGUCCGGAACG [U2A A65C]	0.848
GAUCUGUUGGCGUAAUGGUAACGCGUCUCCAUCCUAAGGAGAAGACUGCGGGUUCGAGUCCUGUACGGAACG [U2A C5U C31A C62U]	≤ 0.5
GAUCCGUUGGGGUAAUGGUAACGCGUCUCCCUCCUAAGGAGAAGACUGCGGGUUCGUGUCCCGUAUGGAACG [U2A C11G A57U C66U]	0.588
GAUCAGUUGGCGUAAUGGUAACGCGUCUCCCUCCUAAGGAGAAGACUCCGGGUUGGAGUCCCGUAAGGAACG [U2A C5A G48C C55G C66A]	≤ 0.5
GAUCAGUUCGCGUAACGGUAACGCCUCUCCCUCCUAAGGAGAAGACUGCGGGUUCGAGUCCCGUACGCAACG [U2A C5A G9C U16C G25C G68C]	0.586
GAUCCGUUGGGGUAAUGGUAGCGCGUCUCCCUCCUAAGGAGAAGACUGCGGGUUCGAGUCCCGUUCGGAACG [U2A C11G A21G A65U]	≤ 0.5
GAUCUGUUGGCGUAAUGGUAACGCGUCUCCCUCCUAAGGAGAAGACUGCGGGUUCGAGUCCCGUAUGGAACG [U2A C5U C66U]	0.661
GAUCCGUUGGUGUAAUGGUAACGCGUCUCCCUCCUAAGGAGAAGACUGCGGGUUCGAGUCCCGUACGGUACG [U2A C11U A69U]	0.648
GAUCGGUUGGCGUAAUGGUAACGUGUCUCGCUCCUAAGGAGAAGACUGCGGGUUCGAGUCCCGUACGAAACG [U2A C5G C24U C30G G68A]	≤ 0.5
GAUCUGUUGGCGUAAUGGUAACGCGUCUCCCUCCUAAAGAGAAGACUGCGGGUUAGAGUCCCGUACGGAACG [U2A C5U G38A C55A]	≤ 0.5
GAUCCGUUGGGGUAAUGGCAACGCGUCUCCCUCCUAAGGAGAAGACUGCGGGUUCGAGUCCCGUACGGAACG [U2A C11G U19C]	≤ 0.5
GAUCCGUUGGCGUAAUGGUAACGCGUCUCCCUCCUAAGGAGAAGACUGCGGGUUCGAGUCCCGUACGGAUCG [U2A A70U]	1.06
GAUCCGUUGGCGUAAUGGUAACGCGUCUCCCUCCUAAGGAGAAGACUGCGGGUUCGAGUCCCGUACGGAGCG [U2A A70G]	0.979
GAUCCGUUGGCGUAAUGGUAACGCGUCUCCCUCCUAAGGUGAAGACUCCGGGUUCGAGUCCCGUACGGAACG [U2A A40U G48C]	≤ 0.5
GAUACGUUGGCGCAAUGGUAACGCGUCUCCCUCCUAAGGAGGAGACUGCGGGUUGGAGUCCCGUACAGAACG [U2A C4A U13C A42G C55G G67A]	≤ 0.5
